The source made the active and inactive calls.
What was measured:
[1] = Antioxidant activity assessed as DPPH radical scavenging activity measured after 30 mins; type: functional
Method in brief: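 DPPH scavenging: compound at 12.5, 25, 50 and 100 µM in ethanol (4 mL) mixed with 1 mL of 0.5 mM DPPH in ethanol. Shaken 30 min at room temperature, absorbance read at 517 nm. % inhibition = (A control − A sample)/A control × 100. Run in triplicate; EC50 obtained by linear regression of mean values.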

[2] = tested on: SH-SY5Y; assay: Antioxidant activity in human SH-SY5Y cells assessed as reduction in H2O2-induced reactive oxygen species formation measured after 24 hrs by DCFH-DA probe based fluorescence assay; type: functional, cell-based
[3] = biological target: Acetylcholinesterase (Electrophorus electricus, UniProt O42275); assay: Inhibition of Electrophorus electricus AChE using acetylthiocholine iodide as substrate pretreated for 10 mins followed by substrate addition measured at 12 secs interval for 5 mins by Ellman's method
[4] = tested on: Mus musculus; assay: Anti-inflammatory activity in Swiss mouse assessed as reduction in carrageenan-induced paw edema at 100 umol/kg, po pretreated for 1 hr followed by carrageenan challenge after 3 hrs by plethysmometer; type: functional, organism-based
Method in brief: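 Adult male Swiss mice (22-28 g), fasted overnight, given vehicle (DMSO 2% in sterile saline) or 100 µmol/kg orally 1 h before intraplantar carrageenan. Methods give 400 µg/20 µl and n=10 per group; figure legend gives 100 µg/paw and n=8. Right hind paw volume read by plethysmometer at 1, 3 and 5 h. Reported as change in µL from basal volume, mean ± SEM.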

[5] = tested on: Mus musculus; assay: In vivo inhibition of COX-1 activity in carrageenan-induced Swiss mouse serum at 100 umol/kg, po pretreated for 1 hr followed by carrageenan challenge after 3 hrs by ELISA relative to control; type: functional
Method in brief: (§1)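 Male Swiss mice given oral drug (100 µmol/kg) or vehicle 1 h before intraplantar carrageenan (legend: 400 µg/paw). At 3 h, animals anaesthetised with chloral hydrate and cardiac blood taken. Serum separated (1500 rpm, 20 min) and frozen at -70 °C. COX-1, COX-2 and 5-LOX measured by specific sandwich ELISA at 450 nm. Expressed as % enzymatic activity, mean ± SEM, n=8.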

[6] = tested on: Mus musculus; assay: Antiinflammatory activity in formalin-induced nociception Swiss mouse model assessed as reduction in time spent licking formalin injected hind paw during inflammatory phase at 100 umol/kg, po pretreated for 1 hr followed by formalin challenge measured after 20 to 30 mins; type: functional, organism-based
Method in brief: (§2)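 Male Swiss mice (22-28 g), n=8 per group, given oral vehicle (saline + DMSO 2%) or 100 µmol/kg 1 h before formalin (5% in 0.9% saline, 20 µl) into the right hind paw sub-plantar region. Morphine 39 µmol/kg i.p. was given 30 min before. Paw-licking time recorded at 0–5 min (neurogenic phase) and 20–30 min (inflammatory phase).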

[7] = tested on: Mus musculus; assay: In vivo inhibition of COX-2 activity in carrageenan-induced Swiss mouse serum at 100 umol/kg, po pretreated for 1 hr followed by carrageenan challenge after 3 hrs by ELISA relative to control; type: functional; method in brief: as §1
[8] = tested on: Mus musculus; assay: Antinociceptive activity in carrageenan-induced Swiss mouse model of mechanical hyperalgesia at 100 umol/kg, po pretreated for 1 hr followed by carrageenan challenge measured at 3 hrs post dose by Von Frey filament assay; type: functional, organism-based
Method in brief: (§3)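 Male Swiss mice (n=8) dosed orally with 100 µmol/kg or vehicle 1 h before intraplantar carrageenan (100 µg/paw). Mechanical threshold measured by up-and-down Von Frey method after 60 min acclimation on a wire screen. Started at 0.4 g filament, ≥6 trials at 10 s intervals, about 4 s per application. Reported as mean threshold in grams ± SEM.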

[9] = tested on: Mus musculus; assay: Antiinflammatory activity in formalin-induced nociception Swiss mouse model assessed as reduction in time spent licking formalin injected hind paw during neurogenic phase at 100 umol/kg, po pretreated for 1 hr followed by formalin challenge measured up to 5 mins; type: functional, organism-based; method in brief: as §2
[10] = tested on: SH-SY5Y; assay: Antioxidant activity in human SH-SY5Y cells assessed as increase in GSH level at 20 uM after 24 hrs by MCB probe based assay relative to control; type: functional
Method in brief: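 SH-SY5Y cells (DMEM, 10% FBS, 37 °C, 5% CO2) seeded at 2 x 10^4 cells/well and grown 24 h. Treated with 20 µM compound for 3-24 h. Then 50 µM monochlorobimane in PBS for 30 min at 37 °C. GSH fluorescence read at ex 360/em 465 nm, as % of control cells. Mean ± SD of three independent experiments.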

[11] = biological target: Cholinesterase (Equus caballus) (UniProt P81908); assay: Inhibition of equine serum BuChE at 30 uM using butyrylthiocholine iodide as substrate pretreated for 10 mins followed by substrate addition measured at 12 secs interval for 5 mins by Ellman's method relative to control
[12] = Cytotoxicity against human SH-SY5Y cells assessed as reduction in cell viability at 40 uM after 24 hrs by MTT assay relative to control; type: cell-based; details: read-out: INH
Method in brief: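 SH-SY5Y cells seeded at 2 x 10^4 cells/well, grown 24 h, then exposed to compound 1.25–40 µM for 24 h at 37 °C. MTT (5 mg/mL in PBS) added for 2 h and formazan dissolved in isopropanol. Read at 570 nm, reference 690 nm. Viability loss reported as percent at the top concentration, 40 µM.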

[13] = biological target: Acetylcholinesterase (Electrophorus electricus) (UniProt O42275); assay: Inhibition of Electrophorus electricus AChE at 30 uM using acetylthiocholine iodide as substrate pretreated for 10 mins followed by substrate addition measured at 12 secs interval for 5 mins by Ellman's method relative to control
Method in brief: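 Enzyme (0.5 U/mL) with DTNB (10 mM) in 0.1 M sodium phosphate pH 7.4; compound at 30 μM preincubated 10 min, then acetylthiocholine or butyrylthiocholine iodide added ([…]); A412 read every 12 s for 5 min. Velocity as percent of vehicle control; means and pooled SD from 2-4 experiments in triplicate. DMSO ≤0.2% final.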

[14] = Metal chelating activity assessed as absorption maximum for compound-Cu2+ complex formation at 75 uM after 30 mins by UV-Vis spectrophotometric method (reference value: 237.2 nanometer); type: functional
Method in brief: (§4)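 UV-Vis spectra in ethanol of compound at 75 µM alone or after 30 min incubation with CuSO4, FeSO4, FeCl3 or ZnCl2 (150 µM). Absorption maxima recorded.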

[15] = Metal chelating activity assessed as compound-Fe3+ complex formation at 75 uM after 30 mins by UV-Vis spectrophotometric method; type: functional; method in brief: as §4
[16] = Metal chelating activity assessed as absorption maximum for compound-Fe2+ complex formation at 75 uM after 30 mins by UV-Vis spectrophotometric method (reference value: 237.2 nanometer); type: functional; method in brief: as §4
[17] = Metal chelating activity assessed as absorption maximum for compound-Zn2+ complex formation at 75 uM after 30 mins by UV-Vis spectrophotometric method; type: functional; method in brief: as §4
[18] = tested on: SH-SY5Y; assay: Antioxidant activity in human SH-SY5Y cells assessed as reduction in H2O2-induced reactive oxygen species formation at 40 uM measured after 24 hrs by DCFH-DA probe based fluorescence assay relative to control; type: functional; parameters: scale not given: the % may be the effect or the level left
[19] = tested on: Mus musculus; assay: Neurotoxicity in Swiss mouse assessed as induction of motor impairment at 100 umol/kg, po measured after 1 hr by open filed test; type: toxicity, organism-based; details: in vivo
Method in brief: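 Male Swiss mice (n=8) given vehicle or compound orally 1 h before open-field test. Crossings of the central four and peripheral 12 squares counted separately.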

[20] = tested on: SH-SY5Y; assay: Antioxidant activity in human SH-SY5Y cells assessed as reduction in H2O2-induced reactive oxygen species formation at 10 uM measured after 24 hrs by DCFH-DA probe based fluorescence assay; type: functional, cell-based
[21] = tested on: Mus musculus; assay: Antinociceptive activity in carrageenan-induced Swiss mouse model of mechanical hyperalgesia at 100 umol/kg, po pretreated for 1 hr followed by carrageenan challenge measured at 3 hrs to 7 hrs post dose by Von Frey filament assay; type: functional, organism-based; method in brief: as §3
[22] = tested on: Mus musculus; assay: Anti-inflammatory activity in Swiss mouse model of LPS-induced peritonitis assessed as inhibition of leukocyte migration at 100 umol/kg, po pretreated for 30 mins followed by LPS challenge measured after 4 hrs by Neubauer chamber method; type: functional, organism-based
Method in brief: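 Adult male Swiss mice (22-28 g), n=8 per group, dosed orally with 100 µmol/kg or vehicle (saline + DMSO 2%). 30 min later E. coli 026:B6 LPS, 100 µg/kg i.p. in sterile saline. Killed at 4 h by halothane overdose. Peritoneum lavaged with 10 ml PBS containing 0.5% sodium citrate. Total leukocytes counted in a Neubauer chamber, expressed as cells per cavity, mean ± SEM.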

[23] = tested on: SH-SY5Y; assay: Pro-oxidant activity in human SH-SY5Y cells assessed as increase in H2O2-induced reactive oxygen species formation at 20 to 40 uM pretreated for 24 hrs followed by H2O2 addition by DCFH-DA probe based fluorescence assay; type: ADME, cell-based
[24] = biological target: Cholinesterase (Equus caballus, UniProt P81908); assay: Inhibition of equine serum BuChE using butyrylthiocholine iodide as substrate pretreated for 10 mins followed by substrate addition measured at 12 secs interval for 5 mins by Ellman's method
Method in brief: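 Ellman assay in 0.1 M sodium phosphate pH 7.4, enzyme 0.5 U/mL, DTNB 10 mM; concentration series preincubated 10 min before butyrylthiocholine iodide ([…]); A412 over 5 min at 12 s intervals. IC50 from fitted concentration-response curves, geometric mean of independent experiments, each in triplicate; DMSO ≤0.2% final.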

[25] = Homo sapiens, SH-SY5Y, 24 h, read-out: IC50

Acetylcholinesterase, sequence (O42275 whole entry): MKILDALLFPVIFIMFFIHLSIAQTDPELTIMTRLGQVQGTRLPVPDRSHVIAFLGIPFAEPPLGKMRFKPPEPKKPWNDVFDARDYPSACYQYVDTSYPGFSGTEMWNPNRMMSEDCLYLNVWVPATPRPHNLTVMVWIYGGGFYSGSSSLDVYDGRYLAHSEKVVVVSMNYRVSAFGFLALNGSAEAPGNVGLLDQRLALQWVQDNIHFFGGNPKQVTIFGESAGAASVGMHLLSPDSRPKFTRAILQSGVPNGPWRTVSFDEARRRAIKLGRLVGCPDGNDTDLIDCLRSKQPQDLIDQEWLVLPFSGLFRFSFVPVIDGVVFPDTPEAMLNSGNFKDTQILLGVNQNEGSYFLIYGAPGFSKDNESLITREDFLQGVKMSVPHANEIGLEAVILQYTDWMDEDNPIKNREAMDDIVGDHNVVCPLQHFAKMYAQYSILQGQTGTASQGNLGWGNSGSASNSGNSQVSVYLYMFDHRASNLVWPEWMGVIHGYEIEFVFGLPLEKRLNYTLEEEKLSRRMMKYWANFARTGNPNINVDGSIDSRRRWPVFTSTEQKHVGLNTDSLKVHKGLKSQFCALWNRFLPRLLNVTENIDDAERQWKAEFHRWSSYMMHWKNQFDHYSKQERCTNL
Cholinesterase, sequence (P81908 whole entry): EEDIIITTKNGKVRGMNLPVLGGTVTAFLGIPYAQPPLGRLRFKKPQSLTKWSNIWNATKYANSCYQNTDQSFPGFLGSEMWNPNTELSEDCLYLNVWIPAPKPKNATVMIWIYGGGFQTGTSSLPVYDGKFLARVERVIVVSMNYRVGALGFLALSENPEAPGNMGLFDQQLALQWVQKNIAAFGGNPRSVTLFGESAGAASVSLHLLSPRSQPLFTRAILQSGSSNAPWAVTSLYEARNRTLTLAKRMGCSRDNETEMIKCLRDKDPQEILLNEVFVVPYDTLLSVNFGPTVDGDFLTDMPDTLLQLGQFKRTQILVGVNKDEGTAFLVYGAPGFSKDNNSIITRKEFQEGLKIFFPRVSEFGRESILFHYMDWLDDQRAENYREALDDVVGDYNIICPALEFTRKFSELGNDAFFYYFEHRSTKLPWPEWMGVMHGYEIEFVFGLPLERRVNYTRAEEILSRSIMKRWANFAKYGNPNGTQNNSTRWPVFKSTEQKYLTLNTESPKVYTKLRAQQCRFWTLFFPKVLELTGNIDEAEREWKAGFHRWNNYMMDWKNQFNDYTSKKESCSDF
Cholinesterase (Equus caballus), sequence (P81908 whole entry): as above
Acetylcholinesterase (Electrophorus electricus), sequence (O42275 24-633 limits assumed): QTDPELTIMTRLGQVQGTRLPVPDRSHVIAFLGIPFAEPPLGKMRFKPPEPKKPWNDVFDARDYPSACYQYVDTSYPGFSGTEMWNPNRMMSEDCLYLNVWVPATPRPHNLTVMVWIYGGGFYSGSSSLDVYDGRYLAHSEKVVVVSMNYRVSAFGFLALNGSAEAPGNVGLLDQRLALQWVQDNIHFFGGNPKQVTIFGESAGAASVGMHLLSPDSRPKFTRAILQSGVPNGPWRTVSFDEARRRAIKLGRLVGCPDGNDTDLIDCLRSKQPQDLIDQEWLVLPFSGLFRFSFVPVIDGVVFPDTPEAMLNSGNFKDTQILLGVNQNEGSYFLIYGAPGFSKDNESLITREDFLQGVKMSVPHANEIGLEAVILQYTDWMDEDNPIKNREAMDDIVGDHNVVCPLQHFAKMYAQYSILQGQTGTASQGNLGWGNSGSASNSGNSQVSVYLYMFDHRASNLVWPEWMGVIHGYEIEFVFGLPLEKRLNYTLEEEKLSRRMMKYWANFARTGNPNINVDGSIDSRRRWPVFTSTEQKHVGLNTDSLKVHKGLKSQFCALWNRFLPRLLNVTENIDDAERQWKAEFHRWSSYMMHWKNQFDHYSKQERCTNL

COc1ccc(/C=C/C(=O)O)cc1O [ISOFERULIC ACID]
EC50 [1]: > 100 µM

COc1cc(/C=C/C(=O)O)ccc1O [FERULATE]
EC50 [1]: 35.5 µM
IC50 [2, 25]: 11.8 µM

Cc1c(C)c2c(c(C)c1O)CCC(C)(C(=O)O)O2 (configuration not stated) [TROLOX]
EC50 [1]: 4.86 µM

COc1ccc(/C=C/C(=O)OCC2CCN(Cc3ccc(N4CCOCC4)cc3)CC2)cc1O
IC50 [3]: > 30 µM
EC50 [1]: > 100 µM

COc1ccc2c(c1)c(CC(=O)O)c(C)n2C(=O)c1ccc(Cl)cc1 [INDOMETHACIN]
Activity [4]: Active
inhibition in vivo at 100 µmol/kg [5]: 50%
Activity [6]: Active
inhibition in vivo at 100 µmol/kg [7]: 42%
Activity [8]: Active
Activity [9]: Active

COc1ccc(CN2CCC(COC(=O)/C=C/c3ccc(OC)c(O)c3)CC2)cc1
IC50 [3]: > 30 µM
EC50 [1]: > 100 µM

COc1cc(/C=C/C(=O)OCC2CCN(Cc3ccc([N+](=O)[O-])cc3)CC2)ccc1O
fold change (FC) [10]: 1.2
inhibition [11]: 4.3%
cytotoxicity at 24 h, 40 µM [12]: 9%
inhibition [13]: 50%
IC50 [3]: 16.7 µM
EC50 [1]: 46.7 µM
Activity [14]: Active
Activity [15]: inactive
Activity [16]: Active
Activity [17]: inactive
Activity [2]: Dose-dependent effect
IC50 [2, 25]: 25.9 µM

COc1cc(/C=C/C(=O)OCC2CCN(Cc3ccc(Cl)cc3)CC2)ccc1O
IC50 [3]: > 30 µM
EC50 [1]: 20.5 µM

COc1cc(/C=C/C(=O)OCC2CCN(Cc3ccc4c(c3)OCO4)CC2)ccc1O
IC50 [3]: > 30 µM
EC50 [1]: > 100 µM

COc1cc(/C=C/C(=O)OCC2CCN(Cc3ccc(N4CCOCC4)cc3)CC2)ccc1O
IC50 [3]: > 30 µM
EC50 [1]: 73.8 µM

COc1cc2c(cc1OC)C(=O)C(CC1CCN(Cc3ccccc3)CC1)C2 (configuration not stated) [DONEPEZIL]
Activity [18]: <50%
IC50 ([2]; sh-sy5y): Not Active

COc1ccc(/C=C/C(=O)OCC2CCN(Cc3ccc(Br)cc3)CC2)cc1O
IC50 [3]: > 30 µM
EC50 [1]: > 100 µM

COc1ccc(/C=C/C(=O)OCC2CCN(Cc3ccc4c(c3)OCO4)CC2)cc1O
IC50 [3]: > 30 µM
EC50 [1]: > 100 µM
IC50 ([2]; sh-sy5y): Not Active

COc1cc(/C=C/C(=O)OCC2CCN(Cc3ccc(Br)cc3)CC2)ccc1O
Activity [10]: inactive
cytotoxicity at 24 h, 40 µM [12]: 28%
Activity [18]: <50%
Activity [19]: Non-Toxic
IC50 [3]: > 30 µM
EC50 [1]: 45.4 µM
Activity [4]: Active
Activity [14]: Active
inhibition in vivo at 100 µmol/kg [5]: 30%
Activity [6]: Active
Activity [20]: Active
Activity [21]: Active
inhibition in vivo at 100 µmol/kg [7]: 60%
Activity [8]: Active
Activity [15]: inactive
inhibition [22]: Active
Activity [16]: Active
Activity [17]: inactive
Activity [23]: Toxic

COc1ccc(/C=C/C(=O)OCC2CCN(Cc3ccc(Cl)cc3)CC2)cc1O
IC50 [3]: > 30 µM
EC50 [1]: 12.5 µM

COc1ccc(/C=C/C(=O)OCC2CCN(Cc3ccc([N+](=O)[O-])cc3)CC2)cc1O
IC50 [3]: > 30 µM
EC50 [1]: > 100 µM

COc1ccc(CN2CCC(COC(=O)/C=C/c3ccc(O)c(OC)c3)CC2)cc1
IC50 [3]: > 30 µM
EC50 [1]: 78.1 µM

COc1cc(/C=C/C(=O)CC(=O)/C=C/c2ccc(O)c(OC)c2)ccc1O [CURCUMIN]
IC50 [24]: > 300 µM

COc1ccc(/C=C/C(=O)OCC2CCN(Cc3ccccc3)CC2)cc1O
IC50 [3]: > 30 µM
EC50 [1]: > 100 µM

From ChEMBL document CHEMBL4038269, “Design, synthesis and evaluation of novel feruloyl-donepezil hybrids as potential multitarget drugs for the treatment of Alzheimer's disease” (Eur J Med Chem, 2017)
